In PubChem BioAssay AID1235 (PCMD, 2008):
In all, about 62,000 compounds went through this assay and about 50 (0.08%) were called active.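 How the source made its calls: active means inhibition above 30% in each of the two pooled mixtures holding the compound, so the lower value exceeds 30%; inactive means the rest.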 This excerpt belongs to a sample that is enriched for actives.

test: blockers of serum C3 deposition on LPS – biochemical, ELISA, human serum, orthogonally pooled compounds, primary screen (AID 1235); details: Human serum alternative complement pathway, LPS-coated ELISA, tested in compound mixtures, at 5 µM, stronger effect = higher value;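 further: 0% = serum in Mg-EGTA without compound and 100% = EDTA serum blank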
Outline: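 Test system: human serum complement alternative pathway, C3 deposition onto LPS / Medium: Mg2+-EGTA GVB++ buffer containing human serum at 1:15 dilution / Probe or stimulus: Plate-bound LPS / Times: 1 h at 37 °C / Signal: ELISA with HRP anti-human C3 antibody, TMB substrate, absorbance 450 nm / Measure: percent inhibition / Repeats: two pool placements per compound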

inhibition, inactive:
COc1ccc(-c2[nH]nc3c2C(c2ccncc2)C(C#N)=C(N)O3)cc1 (stereo not drawn) 0.015%
Cc1ccc(OS(=O)Nc2cccc3nccnc23)cc1 (stereo not drawn) 10%
CCOc1ccccc1NC(=O)CCc1ccc(C)o1 9.69%
COc1ccccc1CNC(=O)C1CCCN(S(=O)(=O)c2cccc3cccnc23)C1 (stereo not drawn) 5.61%
FC(F)(F)c1nnc2sc(-c3ccco3)nn12 7.12%
CC(C)(C)NC(=O)C(c1ccncc1)N(C(=O)CNC(=O)c1ccco1)c1ccc2c(c1)OCO2 (stereo not drawn) 4.9%
COC(=O)c1oc2ccc(Br)cc2c1NC(C)=O 11.8%
O=C(CC1Nc2ccccc2NC1=O)Nc1ccccc1 (stereo not drawn) -0.205%
O=C(NCc1cccnc1)c1cn(-c2ccccc2)nc1-c1cccs1 0.865%
CCOC(=O)c1ccc(NC(=O)CSc2nnc(COc3ccccc3OC)n2C)cc1 7.25%
COc1ccc(C2SCCN2S(=O)(=O)c2ccccc2)cc1OC (stereo not drawn) 21.6%
CCc1nnc(NC(=O)CSc2nnc(-c3ccncc3)n2Cc2ccccc2)s1 6.79%
COc1ccc2c(Cl)c(-c3nnco3)sc2c1 9.28%
Cc1ccc(C2CC(c3cccc(Br)c3)n3nc(N)nc3N2)cc1 (stereo not drawn) 11.6%
CC(C)(C)c1cc(CN2CCN(CCC#N)CC2)cc(C(C)(C)C)c1O -7.06%
C=C(C)Cn1c(N2CCCC2)nc2c1c(=O)[nH]c(=O)n2C 13.6%
O=C(CSc1nc2ccccc2[nH]1)c1cccs1 12.6%
FC(F)(F)c1cccc(Nc2ncnc3ccccc23)c1 13.9%
COCCN(CC(=O)Nc1ccccc1C)S(=O)(=O)c1ccc(S(=O)(=O)N2CCCC2)cc1 10.3%
COc1ccc(-c2nc3n(c2Br)CCC3)cc1 7.42%
CC(C(=O)O)N1C(=O)c2cccc3cccc1c23 (stereo not drawn) -0.13%
COc1ccc(OC)c(Nc2nc(-c3ccc(O)c(O)c3)cs2)c1 15.1%
Cc1ccc2nc(S(=O)(=O)O)[nH]c2c1 -4.08%
CCOc1ccc(OCC)c(NC(=O)C2CCN(S(=O)(=O)c3c(C)noc3C)CC2)c1 4.52%
CNC(=O)CSc1nnc(CCc2ccccc2)n1-c1ccccc1 5.29%
Cc1ccn2cc(-c3nonc3C)cc2c1 17.2%
O=C(c1ccc(O)cc1)c1ccc(C(=O)O)c(C(=O)O)c1 -8.85%
O=C(CC(NCCN1CCOCC1)C(=O)O)Nc1cccc(Cl)c1 (stereo not drawn) -2.21%
COc1ccc(-n2nnc3c(=O)n(CC(=O)N4CCC(Cc5ccccc5)CC4)cnc32)cc1 21.3%
CCOC(=O)C1(C(F)(F)F)N=C(N(C)C)OC(N(C)C)=N1 23.1%
CC1CCc2c(sc(NC(=O)c3ccc(Cn4cc(Br)cn4)o3)c2C(N)=O)C1 (stereo not drawn) 8.16%
CCOC(=O)Cn1c(=O)oc2cc(S(=O)(=O)NCC3CCCO3)ccc21 (stereo not drawn) 15%
COc1ccccc1CNC(=O)C1CCN(c2nc3ccccc3o2)CC1 -3.35%
O=C(C(Cc1ccccc1)n1cccc1)N1CCN(C2CCCCC2)CC1 (stereo not drawn) 14.7%
O=C(OCc1cc2ccccc2[nH]c1=O)c1cccnc1 1.83%
O=P(O)(CN1CCCCC1)CN1CCCCC1 8.65%
COC(=O)C1=C(C)NC2=C(C(=O)c3ccccc32)C1c1ccc(-c2ccc(C(=O)O)cc2)o1 (stereo not drawn) 7.73%
COCCNC(=O)Cn1cc2c(n1)CCCCC2 3.37%
COC(=O)N1CN(C(=O)OC)CN(C(=O)OC)C1 4.11%
COc1ccc(-c2noc(-c3cccc(OC)c3OC)n2)cc1OC 21.6%
CCOc1ccc(CNC(=O)C2CC(=O)N(C3CCCC3)C2)cc1OC (stereo not drawn) 18.4%
COc1ccc(CC(=O)Nc2c3c(nn2-c2cccc(Cl)c2)CS(=O)C3)cc1 (stereo not drawn) 11.2%
CCOC(=O)c1sc(=S)n(-c2cccc(OC)c2)c1N 5.37%
O=C(CCCN1C(=O)C2C3C=CC(C3)C2C1=O)N1CCN(c2ccccc2)CC1 (stereo not drawn) 11.5%
Fc1ccccc1OCCSc1nc2ccccc2o1 -8.88%
COc1ccccc1CNCc1cccs1 -3.09%
O=C(C1CCN(CC2CCCCC2)CC1)N1CCCC1 4.05%
O=C(N1CCOCC1)N(Cc1ccccc1)c1ccccn1 -5.66%
CCn1c(SCC(=O)Nc2ccccc2F)nc2c(c1=O)SC(C)C2 (stereo not drawn) -1.83%
CCOC(=O)c1[nH]c2ccc(C)cc2c1N=C(C)N(C)C 10.8%
O=C1CC2(CCCCC2)Oc2ccc(OCC(=O)N3CCOCC3)cc21 9.94%
COCCn1nnnc1C(c1ccccc1Cl)N1CCN(c2ccccc2OC)CC1 (stereo not drawn) 9.52%
CC(C)OCCCNC(=O)C1CC(=O)N(C2CCCCCCC2)C1 (stereo not drawn) 16.3%
CC(C)CCNC(=O)CN(C(=O)Cn1nnc(-c2ccc(F)cc2)n1)C1CCCC1 0.465%
Cc1cc(C(=O)O)c(S(C)(=O)=O)s1 21.7%
CC1(C)SC2c3ccccc3C(=O)N2[C@@H]1C(=O)NCc1ccco1 (stereo partly drawn) -5.49%
O=C1OC(NC(=O)c2ccccc2)C(N2CCOCC2)=C1Cl (stereo not drawn) 18.5%
CC(C)(O)C#Cc1ccc(C(=O)N2CCC(C(N)=O)(N3CCCCC3)CC2)cc1 0.925%
CCNS(=O)(=O)c1ccc(NC(=O)Nc2cccc(OC)c2)cc1 27.3%
c1c2c(cc3sc(N4CCCCC4)nc13)OCCO2 -3.86%
Cc1cc(N(C)C)cc(C)[n+]1[O-] 13.5%
Clc1ccc(CSc2nnc([C@@H]3CCCN3)o2)cc1 13.7%
COc1ccc(CCNC(=O)CCn2c(=O)oc3ccccc32)cc1OC 6.83%
CC(=O)C1C(c2cccc(Oc3ccccc3)c2)NC(=O)NC1(O)C(F)(F)F (stereo not drawn) 6.73%
COc1ccc(OC)c(S(=O)(=O)Nc2ccccc2F)c1 6.16%
C=CCN1C(=O)C(O)(CC(=O)c2ccc(Cl)cc2)c2ccccc21 (stereo not drawn) 8.76%
Cc1ccsc1C(C(=O)NC1CCCCC1)N(C(=O)Cc1cccs1)C1CC1 (stereo not drawn) -3.39%
Cc1nc(Nc2ccc3c(c2)OCCO3)c2nnn(Cc3ccccc3Cl)c2n1 1.64%
CC1(C)C(=O)C2(CCCCC2)C(=O)OC1c1cccs1 (stereo not drawn) 15.8%
CCCCn1c(SCc2ncc(-c3ccccc3)o2)nc2cc(S(N)(=O)=O)ccc21 20.9%
O=C(Cn1cnc2c(nnn2-c2ccccc2)c1=O)N1CCC(Cc2ccccc2)CC1 12.9%
COC(=O)c1cc(Cl)c(NC(=O)c2ccco2)cc1OC 13%
Cc1noc(C)c1CSc1nnc2ccc3ccccc3n12 9.95%
CCOC(=O)C(CCOc1cccc(CC)c1)C(=O)OCC 9.83%
CCN(CC)c1ccc(C(=O)OCC(=O)c2ccco2)cc1 -18.9%
CCCN1C2=C(C(=O)CCC2)C(c2ccc(O)c(Br)c2)C2=C1CCCC2=O 3.41%
c1ccc(-c2cc(-c3nnc4sc(-c5ccccn5)nn34)[nH]n2)cc1 8.74%
Cc1cccc(N2CCN(C(=O)c3cc4c(=O)[nH]c5ccccc5c4n3C)CC2)c1C 8.97%
